Reference: ChEMBL document CHEMBL3102835, “Dimeric unnatural polyproline-rich peptides with enhanced antibacterial activity” (Bioorg Med Chem Lett, 2014)
Values after ≈ are worked out from the molar mass of the structure shown.

Tests used:
[1] = tested on: Escherichia coli; test: Antibacterial activity against Escherichia coli ATCC 25922 assessed as release of beta-galactosidase at 20 µM after 1 hr relative to control
[2] = tested on: Escherichia coli; test: Antibacterial activity against Escherichia coli by broth microdilution method; type: functional
Summary of the method: (§1)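 Broth microdilution. E. coli ATCC 25922 or S. aureus ATCC 25923 grown to mid-exponential phase in TSB at 37 °C, 200 rpm. MIC taken as the lowest concentration with no growth.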

[3] = tested on: Staphylococcus aureus; test: Antibacterial activity against Staphylococcus aureus by broth microdilution method; type: functional
Summary of the method: as §1

[4] = tested on: Escherichia coli; test: Drug uptake in Escherichia coli ATCC 25922 assessed as increase in cellular fluorescence at 10 uM after 6 hrs by confocal microscopic analysis; type: ADME, organism-based; conditions: in vivo
Summary of the method: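 E. coli ATCC 25922 grown to mid-exponential phase in MHB at 37 °C, pelleted and resuspended in fresh MHB. Exposed to 10 µM fluorescein-labelled peptide or buffer for 10 min, 1 h or 6 h at 37 °C. Cells washed in PBS, fixed in 10% formalin, stained with 1 µM Hoechst, mounted on poly-lysine coverslips. Confocal imaging at equal laser intensity.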

[5] = tested on: Escherichia coli; test: Antibacterial activity against Escherichia coli ATCC 25922 assessed as release of beta-galactosidase at 5 times MIC after 1 hr relative to control; type: functional
[6] = tested on: Escherichia coli; test: Antibacterial activity against Escherichia coli ATCC 25922 assessed as release of beta-galactosidase after 1 hr relative to control; type: functional
Summary of the method: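 Cells washed twice in TSB, then exposed to peptide at 1× or 5× MIC for 1 h at 37 °C. Supernatant collected by cold centrifugation and mixed with ONPG. Release expressed versus buffer control.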

[7] = Toxicity in human RBC assessed as hemolysis by measuring hemoglobin release at 1 uM after 1 hr; type: cell-based; conditions: erythrocyte
Summary of the method: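 Fresh human RBCs from healthy volunteers, washed three times in PBS pH 7.4 and used as an 8% (v/v) suspension. Mixed with two-fold serial peptide dilutions and incubated 1 h at 37 °C. Positive controls were melittin and 1% Triton X-100.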

| SMILES | MIC [2] | MIC [3] | Drug uptake [4] | fold change (FC) [1] | fold change (FC) [5] | fold change (FC) [6] | Activity [7] |
| --- | --- | --- | --- | --- | --- | --- | --- |
| CC(C)COC1C[C@@H](C(=O)N2CC(OCCCNC(=N)N)C[C@H]2C(=O)N2CC(OCCCNC(=N)N)C[C@H]2C(=O)N2CC(OCC(C)C)C[C@H]2C(=O)N2CC(OCCCNC(=N)N)C[C@H]2C(=O)N2CC(OCCCNC(=N)N)C[C@H]2C(=O)N2CC(OCC(C)C)C[C@H]2C(=O)N2CC(OCCCNC(=N)N)C[C@H]2C(=O)N2CC(OCCCNC(=N)N)C[C@H]2C(=O)N2C[C@@H](OCC(C)C)CC2C(N)=O)N(C(=O)CNC(=O)c2ccc(-c3c4ccc(=O)cc-4oc4cc(O)ccc34)c(C(=O)O)c2)C1 (stereo not given in full) | 60 µM (≈ 143 µg/mL) | 60 µM (≈ 143 µg/mL) | Active | 3 | – | – | – |
| CC(=O)NCC(=O)N(CCCCC(=O)NCCC(=O)N1CC(OCC(C)C)C[C@H]1C(=O)N1CC(OCCCNC(=N)N)C[C@H]1C(=O)N1CC(OCCCNC(=N)N)C[C@H]1C(=O)N1CC(OCC(C)C)C[C@H]1C(=O)N1CC(OCCCNC(=N)N)C[C@H]1C(=O)N1CC(OCCCNC(=N)N)C[C@H]1C(=O)N1CC(OCC(C)C)C[C@H]1C(=O)N1CC(OCCCNC(=N)N)C[C@H]1C(=O)N1CC(OCCCNC(=N)N)C[C@H]1C(=O)N1CC(OCC(C)C)C[C@H]1C(N)=O)CCCCC(=O)NCCC(=O)N1CC(OCC(C)C)C[C@H]1C(=O)N1CC(OCCCNC(=N)N)C[C@H]1C(=O)N1CC(OCCCNC(=N)N)C[C@H]1C(=O)N1CC(OCC(C)C)C[C@H]1C(=O)N1CC(OCCCNC(=N)N)C[C@H]1C(=O)N1CC(OCCCNC(=N)N)C[C@H]1C(=O)N1CC(OCC(C)C)C[C@H]1C(=O)N1CC(OCCCNC(=N)N)C[C@H]1C(=O)N1CC(OCCCNC(=N)N)C[C@H]1C(=O)N1CC(OCC(C)C)C[C@H]1C(N)=O (stereo not given in full) | 4 µM (≈ 17.4 µg/mL) | 8 µM (≈ 34.9 µg/mL) | – | – | – | – | – |
| CC(C)COC1C[C@@H](C(=O)N2CC(OCCCNC(=N)N)C[C@H]2C(=O)N2CC(OCCCNC(=N)N)C[C@H]2C(=O)N2CC(OCC(C)C)C[C@H]2C(=O)N2CC(OCCCNC(=N)N)C[C@H]2C(=O)N2CC(OCCCNC(=N)N)C[C@H]2C(=O)N2CC(OCC(C)C)C[C@H]2C(=O)N2CC(OCCCNC(=N)N)C[C@H]2C(=O)N2CC(OCCCNC(=N)N)C[C@H]2C(=O)N2CC(OCC(C)C)C[C@H]2C(=O)N2CC(OCCCNC(=N)N)C[C@H]2C(=O)N2CC(OCCCNC(=N)N)C[C@H]2C(=O)N2CC(OCC(C)C)C[C@H]2C(N)=O)N(C(=O)CNC(=O)c2ccc(-c3c4ccc(=O)cc-4oc4cc(O)ccc34)c(C(=O)O)c2)C1 (stereo not given in full) | 4 µM (≈ 11.9 µg/mL) | 12 µM (≈ 35.7 µg/mL) | – | – | 3 | – | – |
| CC[C@H](C)[C@H](NC(=O)CN)C(=O)NCC(=O)N[C@@H](C)C(=O)N[C@H](C(=O)N[C@@H](CC(C)C)C(=O)N[C@@H](CCCCN)C(=O)N[C@H](C(=O)N[C@@H](CC(C)C)C(=O)N[C@H](C(=O)N[C@H](C(=O)NCC(=O)N[C@@H](CC(C)C)C(=O)N1CCC[C@H]1C(=O)N[C@@H](C)C(=O)N[C@@H](CC(C)C)C(=O)N[C@H](C(=O)N[C@@H](CO)C(=O)N[C@@H](Cc1c[nH]c2ccccc12)C(=O)N[C@H](C(=O)N[C@@H](CCCCN)C(=O)N[C@@H](CCCNC(=N)N)C(=O)N[C@@H](CCCCN)C(=O)N[C@@H](CCCNC(=N)N)C(=O)N[C@@H](CCC(N)=O)C(=O)N[C@@H](CCC(N)=O)C(N)=O)[C@@H](C)CC)[C@@H](C)CC)[C@@H](C)O)[C@@H](C)O)C(C)C)C(C)C [MELITTIN] | – | – | – | – | – | 8 | Toxic |

More lines, in order of falling MIC [2], values ahead:

| MIC [2] | MIC [3] | Drug uptake [4] | SMILES | fold change (FC) [1] | fold change (FC) [5] | fold change (FC) [6] | Activity [7] |
| --- | --- | --- | --- | --- | --- | --- | --- |
| 1 µM (≈ 4.33 µg/mL) | 2 µM (≈ 8.66 µg/mL) | – | CC(=O)NCC(=O)N(CCCCC(=O)NCC(=O)N1CC(OCC(C)C)C[C@H]1C(=O)N1CC(OCCCNC(=N)N)C[C@H]1C(=O)N1CC(OCCCNC(=N)N)C[C@H]1C(=O)N1CC(OCC(C)C)C[C@H]1C(=O)N1CC(OCCCNC(=N)N)C[C@H]1C(=O)N1CC(OCCCNC(=N)N)C[C@H]1C(=O)N1CC(OCC(C)C)C[C@H]1C(=O)N1CC(OCCCNC(=N)N)C[C@H]1C(=O)N1CC(OCCCNC(=N)N)C[C@H]1C(=O)N1CC(OCC(C)C)C[C@H]1C(N)=O)CCCCC(=O)NCC(=O)N1CC(OCC(C)C)C[C@H]1C(=O)N1CC(OCCCNC(=N)N)C[C@H]1C(=O)N1CC(OCCCNC(=N)N)C[C@H]1C(=O)N1CC(OCC(C)C)C[C@H]1C(=O)N1CC(OCCCNC(=N)N)C[C@H]1C(=O)N1CC(OCCCNC(=N)N)C[C@H]1C(=O)N1CC(OCC(C)C)C[C@H]1C(=O)N1CC(OCCCNC(=N)N)C[C@H]1C(=O)N1CC(OCCCNC(=N)N)C[C@H]1C(=O)N1CC(OCC(C)C)C[C@H]1C(N)=O (stereo not given in full) | – | – | – | – |
| 1 µM (≈ 4.39 µg/mL) | 4 µM (≈ 17.5 µg/mL) | – | CC(=O)NCC(=O)N(CCCCC(=O)NCCCC(=O)N1CC(OCC(C)C)C[C@H]1C(=O)N1CC(OCCCNC(=N)N)C[C@H]1C(=O)N1CC(OCCCNC(=N)N)C[C@H]1C(=O)N1CC(OCC(C)C)C[C@H]1C(=O)N1CC(OCCCNC(=N)N)C[C@H]1C(=O)N1CC(OCCCNC(=N)N)C[C@H]1C(=O)N1CC(OCC(C)C)C[C@H]1C(=O)N1CC(OCCCNC(=N)N)C[C@H]1C(=O)N1CC(OCCCNC(=N)N)C[C@H]1C(=O)N1CC(OCC(C)C)C[C@H]1C(N)=O)CCCCC(=O)NCCCC(=O)N1CC(OCC(C)C)C[C@H]1C(=O)N1CC(OCCCNC(=N)N)C[C@H]1C(=O)N1CC(OCCCNC(=N)N)C[C@H]1C(=O)N1CC(OCC(C)C)C[C@H]1C(=O)N1CC(OCCCNC(=N)N)C[C@H]1C(=O)N1CC(OCCCNC(=N)N)C[C@H]1C(=O)N1CC(OCC(C)C)C[C@H]1C(=O)N1CC(OCCCNC(=N)N)C[C@H]1C(=O)N1CC(OCCCNC(=N)N)C[C@H]1C(=O)N1CC(OCC(C)C)C[C@H]1C(N)=O (stereo not given in full) | – | – | – | – |
